Reference: ChEMBL document CHEMBL3853359, “NO Photoreleaser-Deoxyadenosine and -Bile Acid Derivative Bioconjugates as Novel Potential Photochemotherapeutics” (ACS Med Chem Lett, 2016)
The source made the active and inactive calls. The rule behind the calls is not given here.

Assays:
[1] = Cytotoxicity against human HCT116 assessed as cell growth inhibition incubated for 72 hrs under dark condition by MTT assay; type: toxicity, cell-based, HCT-116; settings: for IC50 at 72 h: HCT116 cells; for growth inhibition (GI): hct-116, 72 h
Procedure, shortened: (§1)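 MTT read-out after 72 h continuous exposure in the dark. Test concentrations were 10, 25 and 50 μM for K562 leukaemia and HCT116 colon carcinoma cells, and up to 100 μM for normal human skin fibroblasts. IC50 was taken from dose–response curves, as the mean ± SD of three independent experiments.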

[2] = Cytotoxicity against human fibroblasts assessed as cell growth inhibition incubated for 72 hrs under dark condition by MTT assay; type: toxicity, cell-based, Fibroblast; procedure, shortened: as §1
[3] = Cytotoxicity against human K562 assessed as cell growth inhibition incubated for 72 hrs under dark condition by MTT assay; type: toxicity, cell-based; settings: for IC50 at 72 h: K562 cells; for growth inhibition (GI): k562, 72 h; procedure, shortened: as §1
[4] = Induction of NO release in phosphate buffer at 50 uM and pH 7.4 upon 1.5 mW/cm2 visible-light irradiation; type: physicochemical; settings: pH 7.4, 50 µM
Procedure, shortened: (§2)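 NO was monitored directly in real time with an amperometric NO electrode (nanomolar sensitivity). Samples were 50 μM solutions in 10 mM phosphate buffer, pH 7.4, with 0.5% DMSO, kept in the dark and then illuminated with visible light (λ = 420 nm, 1.5 mW cm–2).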

[5] = Stability of the compound in phosphate buffer at 50 uM and pH 7.4 under dark condition; type: physicochemical; settings: pH 7.4, 50 µM; procedure, shortened: as §2
[6] = Ratio of cytotoxicity against human HCT116 cells assessed as cell growth inhibition at 50 uM incubated for 72 hrs under dark condition by MTT assay to photocytotoxicity against human HCT116 cells assessed as cell growth inhibition at 50 uM incubated for 72 hrs after exposure to 7 mW/cm2 of light-irradiation for 40 mins by MTT assay
[7] = (§3) Photocytotoxicity against human HCT116 cells assessed as cell growth inhibition incubated for 72 hrs after exposure to 7 mW/cm2 of light-irradiation for 40 mins by MTT assay; type: functional, cell-based; settings: HCT-116, light or radiation study
Procedure, shortened: (§4)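 HCT116 cells with compound were irradiated with visible light (λ = 420 nm, 7 mW cm–2) for 40 min, then incubated to 72 h. Growth inhibition was read by MTT. IC50 was taken from dose–response curves, as the mean ± SD of three independent experiments.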

HCT-116 = assay: as §3; type: functional, cell-based; procedure, shortened: as §4
[8] = Photoreactivity of the compound in phosphate buffer assessed as photobleaching of visible band at 50 uM and pH 7.4 upon 7 mW/cm2 of light-irradiation measured up to 70 mins; type: physicochemical; settings: pH 7.4, 70 min
Procedure, shortened: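 50 μM solutions in 10 mM phosphate buffer, pH 7.4, with 0.5% DMSO were irradiated at λ = 420 nm, 7 mW cm–2, from 0 to 70 min. Absorption spectral changes were recorded, and kinetic profiles were followed at λmax and fitted linearly.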

SMILES	IC50 at 72 h [1]	IC50 at 72 h [2]	IC50 at 72 h [3]	Activity [4]	growth inhibition (GI) [1]	Stability [5]	growth inhibition (GI) [3]	Ratio [6]	IC50 [7]	Activity (HCT-116)	Activity [8]
C[C@H](CCC(=O)O)[C@H]1CC[C@H]2[C@@H]3[C@H](O)C[C@@H]4C[C@H](n5cc(CCCNc6ccc([N+](=O)[O-])c(C(F)(F)F)c6)nn5)CC[C@]4(C)[C@H]3CC[C@]12C	21 µM	32 µM	24 µM								
C[C@H](CCC(=O)O)[C@H]1CC[C@H]2[C@@H]3[C@@H](O)C[C@@H]4C[C@H](n5cc(CCCNc6ccc([N+](=O)[O-])c(C(F)(F)F)c6)nn5)CC[C@]4(C)[C@H]3CC[C@]12C	14 µM	> 100 µM	31.6 µM	Active	Dose-dependent effect	Stable	Dose-dependent effect				
Nc1ncnc2c1nc(SCCCCCNc1ccc([N+](=O)[O-])c(C(F)(F)F)c1)n2[C@H]1C[C@H](O)[C@@H](CO)O1	66.2 µM	> 100 µM	68.1 µM	Active	Dose-dependent effect	Stable	Dose-dependent effect	2	31 µM	Active	Active
